An excerpt weighted towards active compounds, which were near 3.1% of everything screened.
rRNA inh HTS: inhibits bacterial ribosomal RNA function over humanized ribosomes; 350,000 tested, 1.6% active; GFP signal change (wild-type ribosome), % (concentration not given with the values); E. coli WT GFP vs humanized-ribosome RFP mutants, fluorescence, 24 h; active compounds read low; DMSO median 0, no signal -100; AID 720706;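 active = significant combined selectivity score with lowered wild-type GFP, culture density cut under 30%, mutant RFP and density less affected; inactive = any of these conditions unmet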
S100A4 MyoIIA: blocks human S100A4 binding to myosin IIA peptide; S100A4/TAMRA-MyoIIA peptide fluorescence polarization; inhibition, % at 10.7 µM; 360,000 tested, 0.14% active; AID 652163;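 active = mean inhibition of at least 70% across replicates, with every replicate also reaching that level; inconclusive = mean inhibition reaches 70% but some replicates fall short; inactive = mean inhibition below 70%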
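Compound dosing: one dose per compound; test system: human S100A4 monomer with TAMRA-labelled myosin IIA peptide; probe or stimulus: TAMRA-labelled myosin IIA heavy-chain peptide probe, 5 nM; medium: HEPES buffer with Ca2+, pH 7.2; schedule: 5 min incubation before reading; benchmarks: neutral control DMSO, positive control TFP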
ERAP1 HTS inh: blocks human ERAP1 aminopeptidase activity | Q9NZ08 | inhibition, % at 10.7 µM | 340,000 tested, 0.15% active | recombinant ERAP1, Leu-AMC fluorescence, 60 min;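 active = mean replicate inhibition of at least 30%, or all replicates individually reaching that 30% level; inactive = mean below 30% and not every replicate reaching it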;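 also: 0% = neutral control wells and 100% = L-leucinethiol positive control wells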
Target sequence (Q9NZ08 whole entry, looked up): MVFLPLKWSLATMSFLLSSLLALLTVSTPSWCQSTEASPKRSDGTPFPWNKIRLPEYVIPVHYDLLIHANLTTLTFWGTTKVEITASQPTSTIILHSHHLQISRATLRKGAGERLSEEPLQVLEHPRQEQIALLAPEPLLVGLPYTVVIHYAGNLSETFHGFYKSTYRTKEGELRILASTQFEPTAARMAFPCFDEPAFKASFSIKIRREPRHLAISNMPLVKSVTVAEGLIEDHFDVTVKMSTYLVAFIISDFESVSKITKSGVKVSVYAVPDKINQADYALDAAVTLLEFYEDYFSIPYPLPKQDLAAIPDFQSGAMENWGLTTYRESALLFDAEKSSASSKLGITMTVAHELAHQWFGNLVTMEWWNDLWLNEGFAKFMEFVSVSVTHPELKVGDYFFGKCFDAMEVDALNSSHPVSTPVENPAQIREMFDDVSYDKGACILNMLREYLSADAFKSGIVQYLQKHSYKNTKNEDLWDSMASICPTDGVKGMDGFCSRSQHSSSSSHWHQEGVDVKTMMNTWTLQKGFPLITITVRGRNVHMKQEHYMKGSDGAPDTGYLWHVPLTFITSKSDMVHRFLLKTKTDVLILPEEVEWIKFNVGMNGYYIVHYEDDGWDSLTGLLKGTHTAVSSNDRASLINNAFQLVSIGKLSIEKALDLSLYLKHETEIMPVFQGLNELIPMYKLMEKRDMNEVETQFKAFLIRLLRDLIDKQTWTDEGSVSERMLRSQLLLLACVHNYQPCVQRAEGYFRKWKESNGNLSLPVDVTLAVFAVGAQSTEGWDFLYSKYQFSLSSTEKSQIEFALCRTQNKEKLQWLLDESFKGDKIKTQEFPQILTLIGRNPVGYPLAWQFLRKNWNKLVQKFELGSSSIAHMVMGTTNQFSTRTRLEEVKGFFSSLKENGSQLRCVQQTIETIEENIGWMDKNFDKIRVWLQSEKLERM
SIRT5 inh: sirtuin-5 (human) deacylase inhibition | Q9NXA8 | Purified SirT5, succinyl-peptide AMC, trypsin-coupled fluorescence | inhibition, % at 15 µM | 330,000 tested, 1.1% active | AID 652115; in the data active = inhibition above about 15%; inconclusive = no clear call, values can overlap the other calls
F508del corr: correctors of CFTR F508del function in bronchial epithelial cells | activity (quench increase), % at 7.58 µM | CFBE cells, YFP halide quenching; stimulated with forskolin plus potentiator P3; % fluorescence drop versus neutral controls | 350,000 tested, 0.36% active;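 active = mean added fluorescence quench of at least 8% versus neutral control, with both replicates also reaching 8%; inconclusive = only one of the mean or replicate conditions met; inactive = mean below 8% and not both replicates reaching 8%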;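 also: cells transiently co-express mutant CFTR-F508del with the halide-sensitive YFP; corrector assay measuring rescue of mutant channel to the surface after 24 h compound exposure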
AID977621: growth inhibition of wild-type GFP E. coli, dose response, H69 mutant RFP, cherry-pick. shares compounds with rRNA inh HTS. E. coli wild-type GFP strain growth, fluorescence, 24 h. activity change, negative = inhibition at 50 µM. 1,900 tested, under 10 active;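 active = Wild-type ribosome reporter drop at least double the humanized mutant ribosome reporter drop, growth loss under a set limit; inconclusive = no clear call, values can overlap the other calls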;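 also: wild-type GFP and H69 mutant RFP strains grown together 50/50 in each well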
AID977628: growth of wild-type and h24-humanized E. coli strains – h24 mutant RFP vs wild-type GFP, cherry-pick, dose response | shares compounds with rRNA inh HTS | E. coli WT GFP strain growth, fluorescence, 24 h | activity change, negative = inhibition at 50 µM | 1,900 tested, under 10 active;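 active = compound lowering the normal-ribosome reporter at least twice as much as the humanized-ribosome reporter, growth loss under a set limit; inconclusive = no clear call, values can overlap the other calls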;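 also: wild-type GFP and h24 humanized RFP strains co-cultured 1 to 1 per well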
The depositor's hits bear a star; ? = inconclusive; nt = no result given.

SMILES | rRNA inh HTS | S100A4 MyoIIA | ERAP1 HTS inh | SIRT5 inh | F508del corr | AID977621 | AID977628
CSc1ccccc1NC(=O)CN(c1cccc(C)c1)S(C)(=O)=O | -20* | -1 | 2 | 8 | -3 | -13 | nt
CCOC(=O)Cc1nnc(NC(=O)CSc2nc3ccccc3[nH]2)s1 | -17* | 1 | -2 | nt | -1 | nt | -16
O=C(Nc1ccccc1C(=O)O)c1cccc(NC(=O)c2ccccc2Br)c1 | -33 | 3 | -10 | 1 | -3 | nt | nt
CCn1c(COc2cccc(OC)c2)nnc1SCC(=O)Nc1cc(OC)ccc1OC | -23* | -1 | 3 | -2 | nt | -3.6 | -9.2
CCCNC(=O)N(C)C[C@@H]1Oc2cc(C#C[C@@H](C)O)ccc2S(=O)(=O)N([C@@H](C)CO)C[C@@H]1C | 3 | -2 | nt | -5 | 0 | nt | nt
C[C@@H]1CCCCO[C@@H](CN(C)S(=O)(=O)c2ccc(F)cc2)[C@H](C)CN([C@@H](C)CO)C(=O)c2cc(NC(=O)C3CCCCC3)ccc2O1 | -4 | 0 | -3 | 1 | -1 | nt | nt
Cc1ccc(-n2nc(C)c3c(C)c(CCC(=O)O)c(C)nc32)cc1C | -26* | -17 | -1 | -10 | 2 | -15 | nt
CC(C)(C)c1ccc(S(=O)(=O)NCc2ccc(C(=O)NCc3ccccn3)cc2)cc1 | -26* | 3 | -2 | -1 | nt | -5 | -17
O=C(Nc1ccccc1F)N1C[C@@H]2[C@H](c3ccccc31)[C@H](CO)N2C(=O)Cc1ccccc1 | -43 | 18 | -2 | 4 | 0 | nt | nt
O=C(COC(=O)CNC(=O)c1ccc(F)cc1)Nc1cccc(S(=O)(=O)N2CCCC2)c1 | -18* | 0 | 1 | -1 | 0 | -11 | -3.9
CCN(C(=O)COC(=O)c1cc(-c2ccccc2)nc2ccc(Br)cc12)C1CCS(=O)(=O)C1 (stereo unspecified) | 1 | 6 | 0 | 2 | -1 | nt | nt
COCCOC(=O)N1C(=O)[C@@]2(c3cc(C#CCCO)ccc31)[C@H](C(=O)N1CCN(c3ncccn3)CC1)[C@H]1C(=O)O[C@H](c3ccccc3)[C@H](c3ccccc3)N1[C@@H]2c1ccccc1OCCO | nt | -1 | 2 | 14 | 0 | nt | nt
C=C1c2cc3c(cc2NC(=S)N1Cc1ccccc1)OCO3 | -27* | 0 | 4 | -5 | -2 | -7.9 | -3.8
Cc1cccc(S(=O)(=O)Nc2ccc(-c3cn4ccccc4n3)cc2)c1 | -32* | -4 | -1 | -1 | -3 | ? | nt
C[C@H](CO)N1C[C@H](C)[C@H](CN(C)S(=O)(=O)c2ccc(F)cc2)Oc2c(NC(=O)Nc3ccc4c(c3)OCO4)cccc2C1=O | -8 | -13 | -1 | 1 | -4 | nt | nt
COc1ccc(CNC(=O)C[C@@H]2CC[C@@H](NC(=O)c3cccc(F)c3)[C@@H](CO)O2)cc1 | 0 | 65 | -3 | 6 | -1 | nt | nt
O=C(O)CCCCCCCCc1cn(CC2CCCCC2)nn1 | -21* | -3 | -11 | -3 | 0 | ? | nt
Cc1noc(C)c1S(=O)(=O)Nc1ccc2c(c1)C(=O)N([C@@H](C)CO)C[C@@H](C)[C@@H](CN(C)S(=O)(=O)c1ccccc1)OCCCC[C@@H](C)O2 | 2 | -4 | 0 | 3 | 1 | nt | nt
CC(C)c1cc(C(N)=O)c(NC(=O)C2CCC2)s1 | -24* | -4 | 0 | 1 | -1 | ? | nt
COCCCNc1ccn2nc(-c3ccccc3)cc2n1 | -20* | -5 | 2 | -6 | -3 | 5.4 | nt
COc1ccc(C2=CC(=O)C[C@H](CN3C(=O)c4ccccc4C3=O)N(C(=O)OC(C)(C)C)O2)cc1 | nt | -6 | -1 | -5 | 4 | nt | nt
COc1ccccc1N(Cc1ccccc1)S(=O)(=O)c1cccc(C(=O)O)c1 | -26 | 1 | 1 | 7 | nt | nt | nt
CNC(=O)C[C@@H]1CC[C@H]2[C@H](COc3ccc(NC(=O)Nc4cccc(C)c4)cc3C(=O)N2C)O1 | 1 | 3 | 1 | 4 | 1 | nt | nt
O=C(NCC[C@@H]1CC[C@H](NC(=O)c2ccccc2F)[C@H](CO)O1)c1ccc2c(c1)OCO2 | -1 | 11 | 0 | 4 | -1 | nt | nt
Cc1ccc(NC(=O)c2cc([N+](=O)[O-])ccc2N2CCOCC2)cc1S(=O)(=O)N1CCOCC1 | -10 | -3 | 6 | 3 | -3 | nt | nt
SMILES | rRNA inh HTS | S100A4 MyoIIA | ERAP1 HTS inh | SIRT5 inh | F508del corr | AID977621 | AID977628
COc1ccc(-n2sc3ccc(F)cc3c2=O)cc1 | -34 | 3 | 6 | -7 | 0 | nt | nt
C=C(C)COc1ccc2c(CC)cc(=O)oc2c1 | -10 | 6 | -6 | -3 | nt | nt | nt
O=C(Nc1cccnc1)c1ccc([N+](=O)[O-])o1 | -19* | -1 | -1 | 1 | -1 | nt | ?
O=C(C[C@H]1CC[C@H](NC(=O)CC2CC2)[C@@H](CO)O1)NCc1ccc(-c2ccccc2)cc1 | 0 | 3 | -2 | -1 | -2 | nt | nt
Cc1ccccc1OC(C)C(=O)Nc1ccc(S(=O)(=O)Nc2nccs2)cc1 (stereo unspecified) | -6 | -15 | -1 | -4 | -1 | nt | nt
CCOC(=O)c1cc(-c2ccc(OC)cc2)n[nH]1 | -25* | -5 | 24 | -2 | 1 | -24 | -13
CCCn1c(C(C)Nc2nc(-c3ccc(C)cc3)cs2)nc2ccccc21 (stereo unspecified) | -16* | -16 | -4 | -3 | 1 | -14 | -1.6
Cc1nn(C)cc1NC(=O)C[C@@H]1CC[C@H]2[C@@H](COc3ccc(NC(=O)C(C)C)cc3C(=O)N2C)O1 | 2 | nt | nt | nt | 2 | nt | nt
CC(C)(C)c1cc(-c2n[nH]c(=S)n2-c2ccc(Cl)cc2)n[nH]1 | -31* | 2 | -1 | -4 | 1 | ? | nt
Cc1ccc(S(=O)(=O)NC(=O)c2ccc(Br)o2)cc1 | 10 | 5 | -1 | 35* | -3 | nt | nt
O=C(C[C@H]1CC[C@@H](NS(=O)(=O)c2ccc(F)cc2)[C@H](CO)O1)N1CCC(Cc2ccccc2)CC1 | 1 | 4 | -3 | 1 | 2 | nt | nt
COc1cccc(C(=O)Nc2ccc3c(c2)C(=O)N(C)C[C@@H](OC)[C@H](C)CN(C(=O)C2CCCC2)[C@@H](C)CO3)c1 | -1 | -5 | 1 | -3 | 0 | nt | nt
CCOc1ncccc1C(=O)OCC(=O)NCCCc1ccccc1 | -21* | -2 | -3 | -3 | -2 | -7.2 | -13

From PubChem
